Laboratory results: ChEMBL document CHEMBL2046422, “Structure-activity relationship of nonacidic quinazolinone inhibitors of human microsomal prostaglandin synthase 1 (mPGES 1)” (J Med Chem, 2012)

How the values were obtained:
[1] = molecular target: T1, Prostaglandin E synthase (Mus musculus) (UniProt Q9JM51); experiment: Inhibition of mPGES-1 derived from LPS stimulated mouse NIH3T3 cells microsomal fraction using PGH2 as substrate at 1 uM preincubated for 30 mins prior to substrate addition measured after 1 min by LC-MS/MS analysis relative to control
T1 sequence (whole entry): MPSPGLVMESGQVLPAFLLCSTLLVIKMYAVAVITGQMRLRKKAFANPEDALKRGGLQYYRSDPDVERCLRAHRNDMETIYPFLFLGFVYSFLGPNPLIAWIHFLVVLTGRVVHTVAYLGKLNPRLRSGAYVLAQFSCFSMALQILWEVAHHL

[2] = molecular target: T2, Prostaglandin G/H synthase 1 (Ovis aries) (UniProt P05979); experiment: Inhibition of ovine COX1-mediated PGE2 synthesis using PGH2 as substrate at 1 uM by LC-MS/MS analysis relative to control
T2 sequence (whole entry): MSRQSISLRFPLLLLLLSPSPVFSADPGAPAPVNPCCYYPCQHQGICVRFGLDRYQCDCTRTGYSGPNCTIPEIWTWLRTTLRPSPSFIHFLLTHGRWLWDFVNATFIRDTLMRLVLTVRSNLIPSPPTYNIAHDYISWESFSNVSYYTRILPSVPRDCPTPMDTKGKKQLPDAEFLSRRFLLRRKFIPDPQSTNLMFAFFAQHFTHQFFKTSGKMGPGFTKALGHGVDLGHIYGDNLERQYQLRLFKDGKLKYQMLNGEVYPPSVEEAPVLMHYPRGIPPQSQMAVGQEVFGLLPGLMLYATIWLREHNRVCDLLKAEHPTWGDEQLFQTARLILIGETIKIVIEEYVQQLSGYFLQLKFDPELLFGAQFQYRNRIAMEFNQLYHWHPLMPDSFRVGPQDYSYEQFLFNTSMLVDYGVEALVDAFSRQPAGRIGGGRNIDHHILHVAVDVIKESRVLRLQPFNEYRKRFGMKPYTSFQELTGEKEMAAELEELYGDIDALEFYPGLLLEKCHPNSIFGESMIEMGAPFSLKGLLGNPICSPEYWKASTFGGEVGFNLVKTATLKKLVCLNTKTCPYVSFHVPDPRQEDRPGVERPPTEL
Method in brief: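 Direct enzyme test with a COX inhibitor screening kit, run per the kit protocol: COX-1 was ovine, COX-2 human recombinant. […] Prostaglandins were quantified by LC-MS/MS after solid-phase extraction. Mean of n ≥ 3.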

[3] = molecular target: T3, Prostaglandin E synthase (Homo sapiens) (UniProt O14684); experiment: Inhibition of mPGES-1 derived from IL1beta and TNFalpha stimulated human HeLa cells microsomal fraction using PGH2 as substrate at 1 uM preincubated for 30 mins prior to substrate addition measured after 1 min by LC-MS/MS analysis relative to control
T3 sequence (whole entry): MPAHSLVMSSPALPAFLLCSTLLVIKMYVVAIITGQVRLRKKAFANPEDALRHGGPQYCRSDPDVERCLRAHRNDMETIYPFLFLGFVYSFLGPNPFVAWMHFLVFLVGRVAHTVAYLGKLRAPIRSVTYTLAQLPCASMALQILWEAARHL
Method in brief: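 Microsomes were pelleted by ultracentrifugation and resuspended in buffer with 2.5 mM GSH; protein was measured by Bradford. PGE₂ was read by LC-MS/MS after solid-phase extraction with deuterated standards; n ≥ 3.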

[4] = molecular target: T4, Prostaglandin G/H synthase 2 (Homo sapiens) (UniProt P35354); experiment: Inhibition of COX2 in LPS-stimulated human whole blood assessed as residual PGF2alpha level at 100 uM preincubated for 15 mins prior to LPS-stimulation measured after 24 hrs by LC-MS/MS analysis relative to control
T4 sequence (whole entry): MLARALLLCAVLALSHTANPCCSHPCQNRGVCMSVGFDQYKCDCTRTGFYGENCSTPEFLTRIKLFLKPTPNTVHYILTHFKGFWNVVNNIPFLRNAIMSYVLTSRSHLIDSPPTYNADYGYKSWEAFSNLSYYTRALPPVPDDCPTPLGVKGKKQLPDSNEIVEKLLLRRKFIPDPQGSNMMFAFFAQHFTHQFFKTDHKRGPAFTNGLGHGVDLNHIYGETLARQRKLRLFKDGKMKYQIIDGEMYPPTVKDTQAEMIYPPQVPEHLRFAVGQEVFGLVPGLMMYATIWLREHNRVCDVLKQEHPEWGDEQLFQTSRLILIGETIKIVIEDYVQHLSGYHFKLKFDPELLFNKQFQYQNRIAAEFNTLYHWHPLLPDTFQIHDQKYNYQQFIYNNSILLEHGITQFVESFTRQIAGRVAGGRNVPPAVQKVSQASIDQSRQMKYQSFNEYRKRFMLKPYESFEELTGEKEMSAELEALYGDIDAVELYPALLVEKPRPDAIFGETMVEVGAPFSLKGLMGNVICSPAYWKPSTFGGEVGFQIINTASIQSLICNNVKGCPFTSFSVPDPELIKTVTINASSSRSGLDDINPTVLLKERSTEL
Method in brief: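 Human whole blood received compound in DMSO plus acetylsalicylic acid (10 μg/mL) to block COX-1, 15 min at 37 °C. LPS (10 μg/mL final) in autologous plasma was added to induce COX-2/mPGES-1, and blood was incubated 24 h at 37 °C. Samples were chilled on ice 5 min, and plasma prostaglandins were extracted by solid-phase extraction and quantified by LC-MS/MS. Values are relative to vehicle.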

[5] = molecular target: T1, Prostaglandin E synthase (Mus musculus); experiment: Inhibition of mPGES-1 derived from LPS stimulated mouse RAW264.7 cells microsomal fraction using PGH2 as substrate at 1 uM preincubated for 30 mins prior to substrate addition measured after 1 min by LC-MS/MS analysis relative to control
Method in brief: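 Microsomes came from RAW 264.7 cells stimulated with LPS for 16 h. They were prepared by sonication and ultracentrifugation in 0.1 M potassium phosphate, pH 7.4, with GSH and protease inhibitors, and resuspended with 2.5 mM GSH; protein was measured by Bradford. Compound was tested at the stated final concentration. PGE₂ was quantified by LC-MS/MS after solid-phase extraction with PGE₂-d₄/PGD₂-d₄ standards; SEM, n ≥ 3.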

HeLa = experiment: Cytotoxicity against IL1beta and TNFalpha-stimulated human HeLa cells at 1 to 10 uM after 24 hrs by WST1 assay; type: cell-based
Method in brief: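 HeLa cells were seeded at 3 × 10³ per well and grown 24 h at 37 °C. They were then stimulated with IL-1β (1 ng/mL) + TNFα (5 ng/mL) while treated with compound at 1, 10 or 100 μM, or DMSO, for 24 h. WST-1 was added for 90–150 min and absorbance read at 450 nm against 620 nm. Viability is percent of DMSO control, SEM, n ≥ 3.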

[6] = molecular target: 5-lipoxygenase/FLAP (Homo sapiens) (UniProt P09917+P20292); experiment: Inhibition of 5-lipoxygenase/FLAP in calcium ionophore-stimulated human whole blood assessed as residual (+/-)11HETE level at 10 uM preincubated for 15 mins prior to calcium ionophore-stimulation measured after 15 mins by LC-MS/MS analysis; type: protein-complex assay
Method in brief: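 Heparinized human whole blood (500 μL) was preincubated with compound for 15 min at 37 °C. It was then stimulated with 20 μM calcium ionophore A23187 in autologous plasma for 15 min at 37 °C and chilled on ice for 5 min. Plasma was collected by centrifugation at 4 °C. Eicosanoids were recovered by liquid–liquid extraction with deuterated internal standards and quantified by LC-MS/MS (MRM). Levels are relative to vehicle-treated blood.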

inhibition [1] | inhibition [2] | inhibition [3] | Activity [4] | inhibition [5] | Activity [6] | Compound | Activity (HeLa)
17.1% | 2.6% | 68.8% | 234% | 12.4% | 85.2% | CCCc1nc2ccc(NC(=O)c3ccccc3Cl)cc2c(=O)n1Cc1ccc(-c2ccc(Cl)cc2)cc1 | Non-toxic
10.7% | < 0% | 66.7% | 94.2% | 8.4% | 76.8% | CCCc1nc2ccc(NC(=O)c3ccccc3Cl)cc2c(=O)n1Cc1ccc(-c2cccc(Cl)c2)cc1 | –
20.3% | 8.4% | 74.2% | 92.6% | 11.8% | 84.8% | CCCc1nc2ccc(NC(=O)c3ccccc3Cl)cc2c(=O)n1Cc1ccc(-c2ccccc2)cc1 | Non-toxic

Further lines, the molecule ahead of its results:

Compound | inhibition [1] | inhibition [2] | inhibition [3] | Activity [4] | inhibition [5] | Activity [6] | Activity (HeLa)
CCCc1nc2ccc(NC(=O)c3ccccc3Cl)cc2c(=O)n1Cc1ccc(-c2cccc(OC)c2)cc1 | 4.6% | 20.1% | 71.5% | 92.5% | 15.3% | 77% | Non-toxic
CCCc1nc2ccc(NC(=O)c3ccccc3C)cc2c(=O)n1Cc1cccc(Cl)c1 | 0.9% | < 0% | 63.1% | 93.8% | 6% | 86.5% | Non-toxic
CCCc1nc2ccc(NC(=O)c3c(F)cccc3Cl)cc2c(=O)n1Cc1cccc(Cl)c1 | – | < 0% | 75.6% | 97% | -8.7% | 123% | Non-toxic
CCCc1nc2ccc(NC(=O)c3ccccc3Cl)cc2c(=O)n1Cc1cccc(Cl)c1 | -0.8% | < 0% | 86.3% | 81.3% | 9.5% | 71.6% | Non-toxic
